ChEMBL document CHEMBL1140065, “Potent cationic inhibitors of West Nile virus NS2B/NS3 protease with serum stability, cell permeability and antiviral activity” (J Med Chem, 2008)
The source made the active and inactive calls. The calls are words filed in the database; no cut-off is given here. Starred links: 1 amine or outer side, 2 acyl side, 3 side chain; linkers in the order of their positions; H or OH if unused. Non-standard residues stand in square brackets, D forms with d. Residues, ends and D or L forms follow the SMILES beside them. *: point of attachment. Hydrocinnamoyl = O=C(CCc1ccccc1)*; hArg = N=C(N)NCCCC[C@H](N)C(=O)O; Cit = NC(=O)NCCC[C@H](N)C(=O)O; Orn = NCCC[C@H](N)C(=O)O; 2Abz = Nc1ccccc1C(=O)O; Cbz = O=C(OCc1ccccc1)*; PhAc = O=C(Cc1ccccc1)*; CO = O=C([*:1])[*:2]; NHBn = c1ccc(CN*)cc1; Bz = O=C(c1ccccc1)*

Tests used:
Genome polyprotein = Genome polyprotein (West Nile virus, UniProt P06935); assay: Inhibition of WNV recombinant NS2B-NS3 protease
[1] = molecular target: Genome polyprotein (West Nile virus) (UniProt P06935); assay: Inhibition of WNV recombinant NS2B-NS3 protease at 10 uM
Outline: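 Single-concentration screen at 10 µM inhibitor, scoring inhibition of recombinant WNV protease processing of the chromogenic tetrapeptide substrate Ac-LKKR-pNA.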

West Nile virus [2] = assay: Antiviral activity against WNV Kunjin infected african green monkey Vero cells assessed as reduction in plaque size at 12.5 uM measured at 48 hrs postinfection; assay type: functional, organism-based
Outline: (§1)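 Vero cells were seeded at 4 × 10^4 per well and grown to about 90% confluence, then washed with PBS and serum-free medium. Cells were coinfected with WNV Kunjin (moi 0.04) plus compound at 100 nM–200 µM for 2 h at 37 °C. Overlay was M199, 3% FBS, 1.2% carboxymethyl cellulose, 48 h. Plaques were immunostained with anti-NS1 antibody and read as infrared area; ten plaques averaged per well, duplicates, IC50 from dose-response.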

West Nile virus [3] = assay: Antiviral activity against WNV Kunjin infected african green monkey Vero cells assessed as reduction in plaque size measured at 48 hrs postinfection; assay type: functional, organism-based; outline: as §1
Bos taurus = organism: Bos taurus; assay: Inhibition of bovine trypsin at 1 uM
[4] = molecular target: Coagulation factor X (Bos taurus) (UniProt P00743); assay: Inhibition of bovine factor 10a at 1 uM
[5] = molecular target: Plasminogen (Homo sapiens) (UniProt P00747); assay: Inhibition of human plasmin at 1 uM
[6] = molecular target: Urokinase-type plasminogen activator (Homo sapiens) (UniProt P00749); assay: Inhibition of human urokinase at 1 uM
Vero = assay: Cytotoxicity against african green monkey Vero cells upto 400 uM after 72 hrs by MTT assay; assay type: cell-based; details: chlorocebus sabaeus
Outline: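 MTT viability in Vero cells seeded at 4 × 10^4 per well and grown to about 90% confluence (~12 h). Fresh medium held compound at 5 nM–400 µM, with control medium ± DMSO. After 72 h, MTT was added for 3.5 h at 37 °C, then HCl/isopropanol for 4 h at RT. Absorbance was read at 550 nm; CC50 estimated; duplicates.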

Sequence of Genome polyprotein (West Nile virus) (P06935 whole entry): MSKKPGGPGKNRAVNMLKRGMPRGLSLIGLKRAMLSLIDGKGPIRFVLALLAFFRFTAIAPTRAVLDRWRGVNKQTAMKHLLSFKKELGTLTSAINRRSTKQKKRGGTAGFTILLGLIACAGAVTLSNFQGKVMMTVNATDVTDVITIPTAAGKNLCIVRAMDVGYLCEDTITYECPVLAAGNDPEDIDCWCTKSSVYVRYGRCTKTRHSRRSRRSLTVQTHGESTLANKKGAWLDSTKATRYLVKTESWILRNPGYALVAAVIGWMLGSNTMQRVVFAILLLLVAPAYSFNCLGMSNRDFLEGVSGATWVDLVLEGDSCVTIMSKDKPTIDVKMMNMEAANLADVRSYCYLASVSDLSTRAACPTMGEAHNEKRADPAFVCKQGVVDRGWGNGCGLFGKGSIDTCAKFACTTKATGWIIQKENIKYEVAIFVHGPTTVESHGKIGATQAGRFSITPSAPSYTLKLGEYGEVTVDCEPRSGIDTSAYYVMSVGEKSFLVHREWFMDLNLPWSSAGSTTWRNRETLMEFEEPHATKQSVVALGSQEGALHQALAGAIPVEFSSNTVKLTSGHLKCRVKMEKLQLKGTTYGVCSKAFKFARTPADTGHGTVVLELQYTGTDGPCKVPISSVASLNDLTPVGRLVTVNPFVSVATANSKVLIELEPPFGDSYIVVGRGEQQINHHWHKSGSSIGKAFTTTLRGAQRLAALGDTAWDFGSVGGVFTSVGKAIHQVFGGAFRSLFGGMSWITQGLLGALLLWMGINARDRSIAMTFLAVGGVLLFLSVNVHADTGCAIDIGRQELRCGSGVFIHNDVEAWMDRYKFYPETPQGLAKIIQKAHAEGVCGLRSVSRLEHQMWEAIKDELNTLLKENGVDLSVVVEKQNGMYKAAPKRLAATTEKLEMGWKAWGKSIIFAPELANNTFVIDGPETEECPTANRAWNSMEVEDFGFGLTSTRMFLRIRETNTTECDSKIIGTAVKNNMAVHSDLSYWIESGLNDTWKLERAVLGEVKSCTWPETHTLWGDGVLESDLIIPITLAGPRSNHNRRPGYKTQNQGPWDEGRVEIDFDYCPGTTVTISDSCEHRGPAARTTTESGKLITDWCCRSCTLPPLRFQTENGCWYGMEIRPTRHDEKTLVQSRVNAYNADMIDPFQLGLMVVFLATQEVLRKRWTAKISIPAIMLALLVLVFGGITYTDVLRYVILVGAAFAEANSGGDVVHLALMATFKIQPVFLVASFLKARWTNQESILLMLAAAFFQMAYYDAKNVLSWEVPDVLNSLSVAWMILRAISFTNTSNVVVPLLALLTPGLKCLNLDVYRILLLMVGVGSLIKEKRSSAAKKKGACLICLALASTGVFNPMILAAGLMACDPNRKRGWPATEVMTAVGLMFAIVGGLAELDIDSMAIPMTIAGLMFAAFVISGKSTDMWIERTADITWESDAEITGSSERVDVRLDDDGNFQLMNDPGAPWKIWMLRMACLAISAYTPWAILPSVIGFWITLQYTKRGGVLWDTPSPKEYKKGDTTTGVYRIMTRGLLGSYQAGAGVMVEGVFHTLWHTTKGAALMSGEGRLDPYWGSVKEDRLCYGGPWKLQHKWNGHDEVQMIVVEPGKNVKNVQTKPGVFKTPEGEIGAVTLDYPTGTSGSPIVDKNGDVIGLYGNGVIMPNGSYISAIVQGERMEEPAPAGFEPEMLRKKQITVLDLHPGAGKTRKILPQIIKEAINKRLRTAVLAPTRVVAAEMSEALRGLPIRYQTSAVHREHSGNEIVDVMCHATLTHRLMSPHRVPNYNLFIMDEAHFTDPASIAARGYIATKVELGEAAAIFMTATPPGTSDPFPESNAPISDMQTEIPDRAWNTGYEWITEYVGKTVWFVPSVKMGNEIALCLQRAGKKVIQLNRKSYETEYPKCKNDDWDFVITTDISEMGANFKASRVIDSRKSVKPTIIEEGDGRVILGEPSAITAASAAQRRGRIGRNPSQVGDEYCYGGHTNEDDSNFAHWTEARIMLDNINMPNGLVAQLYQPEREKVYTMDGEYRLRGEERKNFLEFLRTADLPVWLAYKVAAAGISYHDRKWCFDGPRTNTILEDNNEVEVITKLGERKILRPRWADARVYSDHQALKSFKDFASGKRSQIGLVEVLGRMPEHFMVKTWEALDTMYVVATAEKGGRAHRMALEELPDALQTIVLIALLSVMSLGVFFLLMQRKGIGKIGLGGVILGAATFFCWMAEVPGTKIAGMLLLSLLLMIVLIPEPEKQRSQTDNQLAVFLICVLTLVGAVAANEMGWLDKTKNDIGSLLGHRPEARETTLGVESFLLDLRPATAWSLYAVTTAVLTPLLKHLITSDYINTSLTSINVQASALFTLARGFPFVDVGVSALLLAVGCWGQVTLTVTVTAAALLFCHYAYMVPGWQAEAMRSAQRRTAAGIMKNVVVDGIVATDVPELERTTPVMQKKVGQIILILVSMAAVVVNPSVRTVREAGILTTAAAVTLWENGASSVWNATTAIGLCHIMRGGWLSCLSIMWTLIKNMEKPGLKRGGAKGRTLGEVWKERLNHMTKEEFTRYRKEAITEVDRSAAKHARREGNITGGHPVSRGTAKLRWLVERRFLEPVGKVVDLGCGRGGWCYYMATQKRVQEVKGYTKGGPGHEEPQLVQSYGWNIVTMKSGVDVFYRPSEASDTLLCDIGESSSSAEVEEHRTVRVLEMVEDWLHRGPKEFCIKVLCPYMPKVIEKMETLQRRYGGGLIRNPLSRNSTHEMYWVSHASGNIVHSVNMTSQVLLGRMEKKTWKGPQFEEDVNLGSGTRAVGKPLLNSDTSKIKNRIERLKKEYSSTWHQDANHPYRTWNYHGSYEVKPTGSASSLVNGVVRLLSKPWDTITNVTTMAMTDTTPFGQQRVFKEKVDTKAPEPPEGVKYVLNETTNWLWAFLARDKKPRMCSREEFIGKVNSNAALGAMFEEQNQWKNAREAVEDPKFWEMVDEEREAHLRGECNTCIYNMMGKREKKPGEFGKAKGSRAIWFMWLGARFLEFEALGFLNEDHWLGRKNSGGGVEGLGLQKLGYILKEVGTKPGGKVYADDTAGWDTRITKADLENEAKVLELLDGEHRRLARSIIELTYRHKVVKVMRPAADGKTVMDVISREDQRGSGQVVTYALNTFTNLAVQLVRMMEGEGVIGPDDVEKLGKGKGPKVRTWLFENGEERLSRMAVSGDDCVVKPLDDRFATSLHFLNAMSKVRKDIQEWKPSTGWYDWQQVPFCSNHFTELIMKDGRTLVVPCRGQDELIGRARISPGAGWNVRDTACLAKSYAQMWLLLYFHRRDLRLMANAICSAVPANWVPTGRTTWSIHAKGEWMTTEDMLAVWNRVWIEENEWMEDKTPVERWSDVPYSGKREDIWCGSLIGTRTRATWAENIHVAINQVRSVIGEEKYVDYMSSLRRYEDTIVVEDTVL
Sequence of Genome polyprotein (P06935 1371-1501 limits assumed): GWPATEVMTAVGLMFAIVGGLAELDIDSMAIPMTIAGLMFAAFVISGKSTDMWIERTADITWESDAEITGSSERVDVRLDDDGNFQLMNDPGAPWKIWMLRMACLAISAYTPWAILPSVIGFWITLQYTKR
Sequence of Genome polyprotein (P06935 1502-2120 limits assumed): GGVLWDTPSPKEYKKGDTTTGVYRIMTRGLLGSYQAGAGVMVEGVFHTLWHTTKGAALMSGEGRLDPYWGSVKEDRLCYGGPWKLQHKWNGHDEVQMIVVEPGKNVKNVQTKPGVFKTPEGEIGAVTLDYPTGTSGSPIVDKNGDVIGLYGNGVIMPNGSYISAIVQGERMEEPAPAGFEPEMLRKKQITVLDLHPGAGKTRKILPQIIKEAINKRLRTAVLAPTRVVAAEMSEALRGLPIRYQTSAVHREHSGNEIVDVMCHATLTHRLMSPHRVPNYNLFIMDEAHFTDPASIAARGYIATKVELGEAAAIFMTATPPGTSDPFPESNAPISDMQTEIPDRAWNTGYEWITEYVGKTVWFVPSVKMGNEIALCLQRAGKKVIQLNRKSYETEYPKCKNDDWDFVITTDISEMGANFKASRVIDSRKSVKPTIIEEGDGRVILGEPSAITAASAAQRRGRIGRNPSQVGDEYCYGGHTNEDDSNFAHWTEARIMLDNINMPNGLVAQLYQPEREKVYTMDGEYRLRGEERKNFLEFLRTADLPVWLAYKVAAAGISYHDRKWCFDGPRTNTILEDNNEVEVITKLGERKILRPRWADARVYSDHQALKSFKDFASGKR
Sequence of Coagulation factor X (Bos taurus) (P00743 41-180 limits assumed): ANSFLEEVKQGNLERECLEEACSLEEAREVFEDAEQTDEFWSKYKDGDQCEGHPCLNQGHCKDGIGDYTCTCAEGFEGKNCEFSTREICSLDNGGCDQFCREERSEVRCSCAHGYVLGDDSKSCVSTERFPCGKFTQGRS
Sequence of Coagulation factor X (Bos taurus) (P00743 234-492 limits assumed): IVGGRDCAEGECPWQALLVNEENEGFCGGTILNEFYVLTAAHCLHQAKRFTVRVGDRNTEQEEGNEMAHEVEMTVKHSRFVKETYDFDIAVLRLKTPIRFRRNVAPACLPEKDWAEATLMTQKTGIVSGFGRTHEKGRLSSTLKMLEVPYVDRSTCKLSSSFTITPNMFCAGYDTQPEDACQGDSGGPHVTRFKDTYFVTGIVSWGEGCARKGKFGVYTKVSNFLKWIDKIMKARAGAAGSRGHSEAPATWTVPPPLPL

SMILES | IC50 (Genome polyprotein) [nM] | Ki (Genome polyprotein) [nM] | other results
NCCCC[C@H](NC(=O)c1ccccc1)C(=O)N[C@@H](CCCCN)C(=O)N[C@H](C=O)CCCN=C(N)N (Bz-Lys-Lys-Arg-aldehyde) | 271 | 49 | –
N=C(N)NCCCC[C@H](NC(=O)Cc1ccccc1)C(=O)N[C@@H](CCCCN)C(=O)N[C@H](C=O)CCCNC(=N)N (PhAc-[hArg]-Lys-Arg-aldehyde) | 254 | 44 | –
N=C(N)NCCC[C@@H](C=O)NC(=O)[C@H](CCCNC(N)=O)NC(=O)[C@H](CCCCN)NC(=O)Cc1ccccc1 (PhAc-Lys-[Cit]-Arg-aldehyde) | 11600 | 2070 | –
N=C(N)NCCC[C@@H](C=O)NC(=O)[C@H](CCCCN)NC(=O)[C@H](CCCCN)NC(=O)Cc1ccccc1 (PhAc-Lys-Lys-Arg-aldehyde) | – | – | inhibition [1]: > 80%; Activity (West Nile virus [2]): Active; IC50 (West Nile virus [3]): 1600 nM; inhibition (Bos taurus): 25%; inhibition [4]: 0%; inhibition [5]: 12%; inhibition [6]: 0%
N=C(N)NCCC[C@@H](C=O)NC(=O)[C@H](CCCCN)NC(=O)[C@H](CCCCN)NC(=O)/C=C/c1ccccc1 | 580 | 104 | inhibition [1]: > 80%
COc1ccc2ccc([C@H](C)C(=O)N[C@@H](CCCCN)C(=O)N[C@@H](CCCCN)C(=O)N[C@H](C=O)CCCNC(=N)N)cc2c1 | 112 | 20 | inhibition [1]: > 80%
N=C(N)NCCC[C@@H](C=O)NC(=O)[C@H](CCCCN)NC(=O)[C@H](CCCCN)NC(=O)c1ccc2ccccc2c1 | – | – | inhibition [1]: > 80%
N=C(N)NCCC[C@@H](C=O)NC(=O)[C@H](CCCCN)NC(=O)[C@H](CCCCN)NC(=O)NCc1ccccc1 ({NHBn-CO}-Lys-Lys-Arg-aldehyde) | 146 | 26 | inhibition [1]: > 80%
N=C(N)NCCCC[C@H](NC(=O)[C@H](CCCCN)NC(=O)Cc1ccccc1)C(=O)N[C@H](C=O)CCCNC(=N)N (PhAc-Lys-[hArg]-Arg-aldehyde) | 297 | 53 | –
N=C(N)NCCC[C@@H](C=O)NC(=O)[C@H](CCCCN)NC(=O)[C@H](CCCCN)NC(=O)COc1ccccc1 | 107 | 19 | –
NCCCC[C@H](NC(=O)Cc1ccccc1)C(=O)N[C@@H](CCCCN)C(=O)N[C@H](C=O)CCCN=C(N)N (PhAc-Lys-Lys-Arg-aldehyde) | 51 | 9 | Activity (Vero): Non-toxic
N=C(N)NCCC[C@@H](C=O)NC(=O)[C@H](CCCCN)NC(=O)[C@H](CCCNC(N)=O)NC(=O)Cc1ccccc1 (PhAc-[Cit]-Lys-Arg-aldehyde) | 619 | 111 | –
NCCCC[C@H](NC(=O)c1ccc2ccccc2c1)C(=O)N[C@@H](CCCCN)C(=O)N[C@H](C=O)CCCN=C(N)N | 231 | 41 | –
N=C(N)NCCC[C@@H](C=O)NC(=O)[C@H](CCCCN)NC(=O)[C@H](CCCCN)NC(=O)c1ccccc1N (H-[2Abz]KKR-aldehyde) | 891 | 160 | –
COc1cccc(CC(=O)N[C@@H](CCCCN)C(=O)N[C@@H](CCCCN)C(=O)N[C@H](C=O)CCCN=C(N)N)c1 | 60 | 11 | –
N=C(N)NCCC[C@@H](C=O)NC(=O)[C@H](CCCN)NC(=O)[C@H](CCCCN)NC(=O)Cc1ccccc1 (PhAc-Lys-[Orn]-Arg-aldehyde) | 73 | 13 | –
N=C(N)NCCC[C@@H](C=O)NC(=O)[C@H](CCCCN)NC(=O)[C@H](CCCN)NC(=O)Cc1ccccc1 (PhAc-[Orn]-Lys-Arg-aldehyde) | 255 | 46 | –
NCCCC[C@H](NC(=O)CCc1ccccc1)C(=O)N[C@@H](CCCCN)C(=O)N[C@H](C=O)CCCN=C(N)N (Hydrocinnamoyl-Lys-Lys-Arg-aldehyde) | 454 | 81 | –
N=C(N)NCCC[C@@H](C=O)NC(=O)[C@H](CCCCN)NC(=O)[C@H](CCCCN)NC(=O)Cc1ccc(-c2ccccc2)cc1 | 32 | 6 | inhibition [1]: > 80%
NCCCC[C@H](NC(=O)Cc1ccccc1)C(=O)N[C@@H](CCCCN)C(=O)N[C@H](C=O)Cc1c[nH]c2ccccc12 (PhAc-Lys-Lys-Trp-aldehyde) | 25700 | 4600 | –
NCCCC[C@H](NC(=O)[C@H](CCCN=C(N)N)NC(=O)Cc1ccccc1)C(=O)N[C@H](C=O)CCCN=C(N)N (PhAc-Arg-Lys-Arg-aldehyde) | 154 | 28 | –
COc1cccc(CC(=O)N[C@@H](CCCCN)C(=O)N[C@@H](CCCCN)C(=O)N[C@H](C=O)CCCNC(=N)N)c1 | – | – | inhibition [1]: > 80%
NCCCC[C@H](NC(=O)OCc1ccccc1)C(=O)N[C@@H](CCCCN)C(=O)N[C@H](C=O)CCCN=C(N)N (Cbz-Lys-Lys-Arg-aldehyde) | 222 | 40 | –
N=C(N)NCCC[C@@H](C=O)NC(=O)[C@H](CCCNC(=N)N)NC(=O)[C@H](CCCCN)NC(=O)Cc1ccccc1 (PhAc-Lys-Arg-Arg-aldehyde) | 325 | 58 | –
